Screening data from PubChem BioAssay.
Sampled rows, rich in hits. Any-hit rate of the full collection: about 2.9%.
SENP8 block-1: inhibitors of human SENP8 protease; purified SENP8, Z-RLRGG-aminoluciferin cleavage, luminescence; inhibition, % at 10 µM; hit rate 1.2% among 330,000; in the data active means inhibition above about 50%
Target sequence (Q96LD8 whole entry, looked up): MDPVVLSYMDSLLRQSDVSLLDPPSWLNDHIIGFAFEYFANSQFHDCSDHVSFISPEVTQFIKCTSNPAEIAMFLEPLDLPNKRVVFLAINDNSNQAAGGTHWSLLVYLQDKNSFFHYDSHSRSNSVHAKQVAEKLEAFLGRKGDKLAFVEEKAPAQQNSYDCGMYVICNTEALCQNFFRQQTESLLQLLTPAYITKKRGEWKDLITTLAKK
SENP6 inh: SENP6 protease inhibition. Recombinant SENP6 catalytic domain, aminoluciferin luminescence. inhibition, % at 10 µM. hit rate 1.8% among 330,000. AID 2599;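 active means inhibition above about 50% at the single tested dose, limit read from the data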;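 further: plate controls were DMSO wells with enzyme for no effect and DMSO wells lacking enzyme for full effect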
SENP7 block: blocks the human protease SENP7; recombinant SENP7, Z-RLRGG-aminoluciferin luminescence, 40 min; inhibition, % at 5 µM; hit rate 1.5% among 330,000; AID 434973;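 active means inhibition above about 50% at the single test dose, limit read from the data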;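 further: plate controls were DMSO with enzyme for no effect and no enzyme buffer wells for full effect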
SENP8 block-2: SENP8 (human) protease inhibition; recombinant SENP8, Nedd8 substrate fluorescence; inhibition, % at 20 µM; hit rate 0.64% among 360,000; in the data active means inhibition mostly above about 40%, no sharp cut-off; inactive means mostly below about 27%
HSP90 inh: inhibitors of HSP90 luciferase refolding in rabbit reticulocyte lysate; luciferase refolding luminescence, 3 h; inhibition, % at 5.6 µM; hit rate 0.91% among 290,000;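 active means inhibition above the screen-wide mean plus 3 SD, computed separately per campaign, cut at about 16% in these data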;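 further: 0% = DMSO wells and 100% = 60 µM geldanamycin wells; inhibitors lower the luminescence because luciferase stays unfolded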
SENP1 FRET inh: SENP1 (human) catalytic domain inhibition | hit rate 0.21% among 360,000 | AID 624204 | recombinant SENP1 catalytic domain, CyPet-SUMO1-YPet FRET cleavage | inhibition, % at 10 µM | Q9P0U3;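 active means inhibition at least 30% at 10 µM, raw YFP signal under a set limit, fluorescence ratio 0.5 to 1.5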;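 further: 0% = enzyme with DMSO and 100% = no enzyme wells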
Target sequence (Q9P0U3 419-644 limits assumed): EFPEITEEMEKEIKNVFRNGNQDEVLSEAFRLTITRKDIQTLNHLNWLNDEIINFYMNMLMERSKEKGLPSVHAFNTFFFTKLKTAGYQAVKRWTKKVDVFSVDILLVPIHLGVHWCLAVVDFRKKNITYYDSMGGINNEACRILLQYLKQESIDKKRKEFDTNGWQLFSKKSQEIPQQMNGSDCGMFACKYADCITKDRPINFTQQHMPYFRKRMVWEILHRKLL
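Test system: human SENP1 catalytic domain; medium: Tris pH 8 buffer plus EDTA, NaCl, BME, BSA, NP40, catalase; incubation: 50 min reaction at room temperature; technique: FRET, CFP and YFP emission; controls: no-enzyme low control and enzyme-plus-DMSO high control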
SENP8 conf: confirmation of human SENP8 protease inhibitors | shares compounds with SENP7 block | Recombinant SENP8, Z-RLRGG-aminoluciferin luminescence, 60 min | inhibition, % at 12.5 µM | hit rate 40% among 6,200 | AID 488912;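 active means mean inhibition across replicates above about 50%, limit read from the data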
SENP6 conf: confirmation of human SENP6 protease inhibitors; shares compounds with SENP7 block; recombinant SENP6, Z-RLRGG-aminoluciferin luminescence; inhibition, % at 12.5 µM; hit rate 58% among 6,200; AID 488915
SENP7 confirm: human SENP7 inhibition, confirmed. inhibition, % at 12.5 µM. hit rate 69% among 6,200. recombinant SENP7, Z-RLRGG-aminoluciferin luminescence, 40 min. shares compounds with SENP7 block. AID 488917
Casp3 SENP sel: caspase-3 inhibition (SENP selectivity assay); hit rate 60% among 6,200; AID 488918; shares compounds with SENP7 block; inhibition, % at 12.5 µM; purified caspase-3, Z-DEVD-aminoluciferin luminescence, 60 min;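 active means mean inhibition above about 50%, limit read from the data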;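 further: plate controls were enzyme with DMSO for no effect and wells without caspase-3 for full effect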
SENP luc ctr: interferes with luciferase luminescence in SENP counter-screen; inhibition, % at 12.5 µM; shares compounds with SENP7 block; Pre-incubated SENP8/Z-RLRGG-aminoluciferin, luciferase luminescence interference; hit rate 39% among 6,200; AID 488919;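 active means mean inhibition above about 50% when retested at one dose, limit read from the data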;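 further: plate controls were DMSO wells with completed reaction for no effect and substrate without enzyme for full effect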
Numbers without * were called inactive; . = no result shown.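 How the source made its calls, unless noted: active means mean inhibition above about 50% in the one-dose retest (limit read from the data); inactive means the rest.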

SMILES	SENP8 block-1	SENP6 inh	SENP7 block	SENP8 block-2	HSP90 inh	SENP1 FRET inh	SENP8 conf	SENP6 conf	SENP7 confirm	Casp3 SENP sel	SENP luc ctr
Cc1c(C(=O)Nc2ccc3c(c2)OCO3)oc2ccccc12	58*	70*	67*	2	-1	1	75*	75*	92*	59*	65*
Cc1ccc(S(=O)(=O)NNC(=O)c2cc(C)cs2)cc1	-1	-25	-7	25	-2	3	.	.	.	.	.
CCCCNC(=O)C1(C)CCCCN1C(=O)c1cc2ccccc2s1 (stereo not given)	.	.	.	17	.	-1	.	.	.	.	.
O=C(Nc1ccc2c(c1)OCO2)c1cccc(F)c1	46	79*	76*	13	-3	1	54*	54*	87*	82*	70*
Cc1ccc2oc(=O)c(/C=C(\O)c3sc(C)nc3C)nc2c1	-13	-2	-6	17	-4	2	.	.	.	.	.
Cc1cccc(NC(=S)N=Nc2c(O)n(CN3CCOCC3)c3ccccc23)c1C	6	-13	-6	18	2	6	.	.	.	.	.
COc1ccc(C(=O)Cn2cc([N+](=O)[O-])nc2C)cc1	4	-1	0	3	2	0	.	.	.	.	.
Cc1nc(SCCC(=O)O)c2cc(-c3ccccc3)sc2n1	71*	72*	60*	-83	1	0	46	76*	14	82*	48
CC1CCCN(CCCNC(=O)c2coc3nc4ccccc4nc23)C1 (stereo not given)	59*	81*	51*	-403	1	-12	73*	66*	86*	89*	75*
Oc1c(Br)cc(/C=N/Nc2nncc3ccccc23)cc1Br	69*	72*	17	.	3	.	8	11	-1	7	0
COC(=O)c1sc(NC(=O)COc2cccc(C)c2)nc1C	4	8	3	9	-1	2	.	.	.	.	.
COc1cc(OC)c(OC)cc1/C=C1\CCC(C2CCCC2)C1=O (stereo not given)	-2	-13	-3	-215	0	-35	.	.	.	.	.
Oc1cccc2ccc(/C=C/c3ccccc3Br)nc12	82*	90*	70*	-46	-1	2	72*	87*	91*	78*	66*
O=C(CSc1nc(=O)n2ccccc2n1)NC1CCCCC1	-10	-3	1	-24	.	3	.	.	.	.	.
COc1ccc(C(=O)c2ccc(-c3ccc(OC)cc3)nc2)cc1	-5	-16	-12	-230	2	1	.	.	.	.	.
COc1ccc(/C(N)=N/OC(=O)Cc2cccs2)cc1	9	51*	1	5	-2	2	30	28	67*	26	33
CCOC(=O)c1ccc(NC(=O)c2cc3ccccc3o2)cc1	45	60*	52*	-10	-5	-1	32	53*	60*	43	42
CCCCn1c(N)c(N(CCOC)C(=O)c2cc(=O)[nH]c3ccccc23)c(=O)[nH]c1=O	7	10	9	-16	.	-8	.	.	.	.	.
O=C(Nc1ccc(C#Cc2ccccc2)cc1)C1CC1	26	47	68*	8	-3	1	9	40	64*	26	5
COC(=O)c1ccc2nc(-c3ccco3)c(Cc3ccccc3)n2c1	.	.	.	-379	.	-36	.	.	.	.	.
O=C(NC1CCCCC1)N1CCN(Cc2nc3ccccc3c(=O)[nH]2)CC1	-4	60*	-11	31	-1	2	-5	-5	-6	-4	-4
[O-][n+]1c(/C=C/c2ccccc2)ccc2ccccc21	11	77*	68*	-36	-2	0	92*	92*	100*	91*	89*
Cc1nc(N2CCN(c3ccccn3)CC2)c2c(C)c(C(=O)N3CCN(c4cccc(Cl)c4)CC3)sc2n1	-7	-19	-2	6	3	0	.	.	.	.	.
O=C(/C=C\Nc1ccccc1Br)c1ccc2c(c1)OCO2	86*	87*	89*	-20	7	-37	84*	93*	98*	78*	8
CC(=O)/C(N=Nc1ccc(C(=O)O)cc1[N+](=O)[O-])=C(\C)O	51*	-5	59*	24	-1	3	54*	51*	84*	92*	64*
SMILES	SENP8 block-1	SENP6 inh	SENP7 block	SENP8 block-2	HSP90 inh	SENP1 FRET inh	SENP8 conf	SENP6 conf	SENP7 confirm	Casp3 SENP sel	SENP luc ctr
C/C(=N/OC(=O)c1ccc(C(F)(F)F)cc1)c1oc(C)nc1C	72*	84*	91*	20	0	3	78*	79*	97*	86*	57*
Brc1ccccc1-n1nnc(-c2nccs2)n1	55*	61*	56*	16	14	2	46	45	79*	66*	65*
CN(C)c1ccc(/C=C2\CCCCC2=O)cc1	48	62*	63*	-24	4	-79	46	62*	81*	60*	29
CC(C)CNC(=O)C1(C)CCCCCN1Cc1ccccc1-c1ccccc1 (stereo not given)	.	.	.	16	.	0	.	.	.	.	.
O=S(=O)(O)c1ccc(N=NNc2ccc(Br)cc2)cc1	90*	89*	90*	30	-2	0	91*	91*	99*	85*	93*
Cc1ccc(-n2[nH]c(C)c(C=Nc3ccc4[nH]c(=O)[nH]c4c3)c2=O)cc1	-13	-36	-2	21	-4	-3	.	.	.	.	.
CCOC(=O)C1CCN(C(=O)c2cc3c(ccc4ccccc43)o2)CC1	56*	73*	56*	-6	-2	1	69*	67*	81*	53*	55*
Nc1ccc2nc(-c3cc(Cl)c(N)c(Cl)c3)[nH]c2c1	64*	87*	77*	-329	-5	-32	-20	73*	94*	82*	76*
CC(C)Cc1cc(C(=O)Nc2ccc3c(c2)OCO3)no1	40	66*	53*	9	0	4	17	39	80*	60*	8
COc1ccc(C2CCc3cc4c(cc3C2=NOC(C)=O)OCO4)cc1OC (stereo not given)	.	.	.	-14	.	-2	.	.	.	.	.
O=C(NCc1cccnc1)C1CCN(S(=O)(=O)c2cc([N+](=O)[O-])ccc2Cl)CC1	-7	16	4	12	.	0	.	.	.	.	.
O=C(Nc1cccnc1)c1cc(-c2ccc(Cl)c(Cl)c2)on1	33	55*	76*	12	-3	-1	-1	3	11	22	13
